# Data reported in publication PMC2887662 (Journal of medicinal chemistry, 2010).
# pIC50: −log10 of the molar value. Entries after “also recorded” stand apart in the source; their conditions may differ.
# Columns and labels:
# [1] = system: panel of six different human tumor cell lines; experiment: Antiproliferative activity, panel of six cell lines; type: cell-based; settings: for pIC50: Homo sapiens, read-out: IC50 values, range against the cell lines; for antiproliferative activity (in words): six human tumor cell lines
# Procedure, shortened: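 Cells in RPMI-1640 (Jurkat, HL-60, K562) or DMEM (MCF7, A549, HeLa) with 10% FBS and penicillin/streptomycin. 8 × 10^3 cells/well were preincubated 18 h, then exposed to a range of test compound concentrations in complete medium for 72 h at 37 °C, 5% CO2. Viability was read by MTT.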
# [2] = system: HeLa cells; experiment: Flow cytometric cell cycle analysis, HeLa; type: cell-based, human; settings: for G2/M cell population: 30 nM, 48 h, control 12%; for cell cycle effect in HeLa: 7 to 250 nM, 24 h
# [3] = system: Jurkat cells; experiment: Flow cytometric cell cycle analysis, Jurkat; type: cell-based, human
# [4] = system: Jurkat cells; experiment: Annexin-V/PI apoptosis assay; type: cell-based, human; settings: 50 nM, 24-72 h
# Procedure, shortened: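 After treatment for different times, Jurkat cells are co-stained with annexin-V-FITC (per the kit instructions) and PI. They are analysed by flow cytometry with excitation at 488 nm and emission filters at 525 nm (FITC, green) and 585 nm (PI, red). Externalised phosphatidylserine is scored as annexin-V positive cells.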
# [5] = system: Jurkat cells; experiment: Mitochondrial membrane potential; type: cell-based, human; settings: 50 nM
# Procedure, shortened: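 Mitochondrial potential is probed with the lipophilic cation JC-1. After different treatment times, cells are pelleted and resuspended in HBSS containing 1 µM JC-1, held for 10 min at 37 °C, then spun and resuspended in HBSS. Polarised mitochondria form aggregates with shifted emission. On depolarisation, JC-1 monomers emit at 530 nm.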
# [6] = system: Jurkat cells; experiment: Mitochondrial ROS production; type: cell-based, human; settings: up to 72 h, HE and H2DCFDA
# Procedure, shortened: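 After different treatment times, cells are pelleted and resuspended in HBSS containing hydroethidine (2.5 µM) or H2DCFDA (0.1 µM). They are incubated for 30 min at 37 °C, spun and resuspended in HBSS. Fluorescence is recorded directly by flow cytometry, with excitation at 488 nm and emission at 585 nm (ethidium, from superoxide) or 530 nm (DCF, from peroxides).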
# [7] = system: caspase-3 in Jurkat cells; experiment: Caspase-3 activation by flow cytometry; type: cell-based, human; settings: 50 nM, 24, 48, 72 h
# Procedure, shortened: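 After different incubation times with test compound, cells are pelleted and fixed in Cytofix buffer for 20 min, then washed with Perm/Wash. They are stained for 30 min with a FITC-conjugated antibody against the human active caspase-3 fragment, washed and analysed by flow cytometry. Results are given as percentage of caspase-3 active fragment positive cells.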
# [8] = system: PARP and Bcl-2 in Jurkat cells; experiment: Western blot for PARP cleavage and Bcl-2 expression; type: cell-based, human; settings: 50 nM; for PARP cleavage: 24 h
# Procedure, shortened: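 Jurkat cells were treated with test compound for varying times, washed in cold PBS and lysed on ice for 30 min. Lysates were spun at 15000g, 4 °C, 10 min, and protein was measured by BCA. 20 µg protein per lane was run on 7.5–15% SDS–PAGE and blotted to PVDF. Blots were probed with rabbit anti-Bcl-2 or anti-PARP (1:1000, 2 h, RT), then HRP secondary, and developed by ECL. Blots were stripped and reprobed for β-actin as loading control.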
# [9] = system: HUVECs expressing GFP; experiment: Endothelial cell shape change assay; type: cell-based, human; settings: 30 min after drug addition
# Procedure, shortened: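 GFP-expressing HUVECs were grown in EGM-2 with endothelial cell growth supplement and seeded on collagen-coated slides 1 day before assay. Morphology and GFP fluorescence were imaged by confocal microscopy before and at several times after test compound addition. The GFP-positive cell area was quantified by image analysis.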
# [10] = system: chick aortic vascular sprouts; experiment: Chick aortic ring assay; type: cell-based; settings: 30 min incubation
# Procedure, shortened: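 Aortic arches from day 14 chick embryos were cut into cross-sectional slices and embedded in Matrigel with complete medium. Endothelial sprouts or channels formed over 24–48 h. Various concentrations of test compound were then added, and vascular channels were photographed before and 30 min after addition.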
structure (smiles),measurement,setting,value
"COc1ccc(/C=C\c2cc(OC)c(OC)c(OC)c2)cc1O [CA-4, combretastatin A-4, reference compound]",pIC50,[1],6.43 to 8.40
COc1cc(-n2ncnc2-c2ccccc2)cc(OC)c1OC [Compound 4a],antiproliferative activity (in words),[1],did not yield active compounds
COc1cc(-n2ncnc2-c2ccc(F)cc2)cc(OC)c1OC [Compound 4b],antiproliferative activity (in words),[1],did not yield active compounds
COc1cc(-n2ncnc2-c2cccc(F)c2)cc(OC)c1OC [Compound 4c],antiproliferative activity (in words),[1],did not yield active compounds
COc1cc(-n2ncnc2-c2ccc(Cl)cc2)cc(OC)c1OC [Compound 4d],antiproliferative activity (in words),[1],did not yield active compounds
COc1cc(-n2ncnc2-c2ccc(Cl)c(Cl)c2)cc(OC)c1OC [Compound 4f],antiproliferative activity (in words),[1],did not yield active compounds
COc1cccc(-c2ncnn2-c2cc(OC)c(OC)c(OC)c2)c1 [Compound 4i],antiproliferative activity (in words),[1],dramatic drop of potency; also recorded: inactivity
COc1ccccc1-c1ncnn1-c1cc(OC)c(OC)c(OC)c1 [Compound 4j],antiproliferative activity (in words),[1],dramatic drop of potency
"CCOc1ccc(-c2ncnn2-c2cc(OC)c(OC)c(OC)c2)cc1 [Compound 4l, 1-(3,4,5-Trimethoxyphenyl)-5-(4-ethoxyphenyl)-1H-1,2,4-triazole]",G2/M cell population,[2],over 70%
same,cell cycle effect in HeLa,[2],clear G2/M arrest pattern in a concentration-dependent manner
same,cell cycle effect in Jurkat,[3],significant block in the G2/M phase
same,induction of apoptosis (annexin-V positive cells),[4],significant induction of apoptotic cells after 24 h
same,mitochondrial transmembrane potential (JC-1),[5],depolarization of the mitochondrial membrane potential
same,ROS production,[6],induced the production of large amounts of ROS
same,caspase-3 activation,[7],activation of caspase-3 in a time-dependent manner
same,Bcl-2 expression,[8],decreased expression of Bcl-2
same,PARP cleavage,[8],extensive formation of the typical 89 kDa fragment of PARP
same,lowest concentration causing HUVEC retraction and membrane blebs,[9],0.5 µM
same,effect on vascular sprouts from chick aortic ring,[10],disrupted formation of vascular sprouts
CCOc1cccc(-c2ncnn2-c2cc(OC)c(OC)c(OC)c2)c1 [Compound 4m],antiproliferative activity (in words),[1],inactivity
"CCOc1ccc(-c2ncnn2-c2cc(OC)c(OC)c(OC)c2)cc1Cl [Compound 4o, 5-(3-Chloro-4-ethoxyphenyl)-1-(3,4,5-trimethoxyphenyl)-1H-1,2,4-triazole]",pIC50,[1],7.70 to 8.52
same,G2/M cell population,[2],over 70%
same,cell cycle effect in HeLa,[2],clear G2/M arrest pattern in a concentration-dependent manner
same,cell cycle effect in Jurkat,[3],significant block in the G2/M phase
same,induction of apoptosis (annexin-V positive cells),[4],significant induction of apoptotic cells after 24 h
same,mitochondrial transmembrane potential (JC-1),[5],depolarization of the mitochondrial membrane potential
same,ROS production,[6],induced the production of large amounts of ROS
same,caspase-3 activation,[7],activation of caspase-3 in a time-dependent manner
same,Bcl-2 expression,[8],decreased expression of Bcl-2
same,PARP cleavage,[8],extensive formation of the typical 89 kDa fragment of PARP
COc1cc(-n2ncnc2-c2cccc([N+](=O)[O-])c2)cc(OC)c1OC [Compound 4r],antiproliferative activity (in words),[1],did not yield active compounds
